Measured values from ChEMBL document CHEMBL1221219, “Selective blockade of 2-arachidonoylglycerol hydrolysis produces cannabinoid behavioral effects” (Nat Chem Biol, 2009).
The source made the active and inactive calls. The rule behind the calls is not given here.

How the values were obtained:
Mus musculus [1] = assay: Inhibition of GPID in C57B1/6J mouse brain membrane at 16 mg/kg, ip after 4 hrs by competitive activity-based protein profiling-MudPIT method; assay type: functional, organism-based; parameters: dose 16 mg/kg
Outline: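 After i.p. dosing in 4:1 PEG300:Tween80, male C57Bl/6J mice were killed at 4 h. Brain membrane proteomes from treated and vehicle mice were labelled with FP-biotin. Labelled proteins were enriched on avidin, digested on-bead with trypsin and analysed by multidimensional LC-MS. Proteins were identified by SEQUEST, and dosed samples were compared with vehicle.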

Mus musculus [2] = assay: Antinociceptive activity against C57B1/6J mouse at assessed as latency in reaction time required for thermal stimulus-induced tail flicking at 16 mg/kg, ip after 2 hrs; assay type: functional, organism-based; parameters: dose 16 mg/kg
Outline: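 Tail immersion assay of thermal pain in male C57Bl/6J mice, 6-8 weeks. Dose 16 mg kg^-1 i.p. in 4:1 v/v PEG300:Tween80 at 4 μl g^-1, with vehicle controls.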

[3] = target: T1, Monoacylglycerol lipase ABHD6 (Mus musculus) (UniProt Q8R2Y0); assay: Inhibition of ABHD6 in C57B1/6J mouse brain membrane at 10 uM after 30 mins by competitive activity-based protein profiling method; assay type: cell membranes
T1 sequence (whole entry): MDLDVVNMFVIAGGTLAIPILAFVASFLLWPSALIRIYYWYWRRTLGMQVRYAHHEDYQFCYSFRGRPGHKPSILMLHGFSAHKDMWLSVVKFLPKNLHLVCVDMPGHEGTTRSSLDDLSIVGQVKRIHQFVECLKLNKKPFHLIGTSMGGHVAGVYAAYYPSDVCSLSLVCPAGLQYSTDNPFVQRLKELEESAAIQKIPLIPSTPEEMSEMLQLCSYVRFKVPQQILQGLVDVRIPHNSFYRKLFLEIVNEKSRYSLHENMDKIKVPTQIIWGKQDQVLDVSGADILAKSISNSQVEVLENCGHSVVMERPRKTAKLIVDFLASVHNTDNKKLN
Outline: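 Mouse brain membrane proteome at 1 mg ml^-1 in PBS was preincubated with inhibitor (1 nM-10 μM) for 30 min at 37°C. FP-rhodamine was then added at 2 μM final for 30 min at room temperature, followed by SDS-PAGE and in-gel fluorescence scanning.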

O=C(Oc1ccc([N+](=O)[O-])cc1)N1CCC(C(O)(c2ccc3c(c2)OCO3)c2ccc3c(c2)OCO3)CC1
inhibition (Mus musculus [1]): inactive | Activity (Mus musculus [2]): Active | inhibition [3]: Active
